Assays:
Sapajus apella [1] = assay: Iron clearing efficiency in bile duct cannulated Cebus apella assessed as clearance of iron in urine at 75 umol/kg, po […] relative to control; assay type: functional
Sapajus apella [2] = assay: Iron clearing efficiency in bile duct cannulated Cebus apella assessed as clearance of iron in urine at 150 umol/kg, po measured at 3 hrs intervals for up to 48 hrs relative to control; assay type: functional
Sapajus apella [3] = assay: Iron clearing efficiency in bile duct cannulated Cebus apella assessed as clearance of iron at 150 umol/kg, po measured at 3 hrs intervals for up to 48 hrs relative to control; assay type: functional
Sapajus apella [4] = assay: Iron clearing efficiency in bile duct cannulated Cebus apella assessed as clearance of iron in feces at 150 umol/kg, po measured at 3 hrs intervals for up to 48 hrs relative to control; assay type: functional
Rattus norvegicus [5] = assay: Iron clearing efficiency in bile duct cannulated Sprague-Dawley rat assessed as clearance of iron at 300 umol/kg, po measured at 3 hrs intervals for up to 48 hrs relative to control; assay type: functional
In short: (§1)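 Non-iron-overloaded male Sprague-Dawley rats (400–450 g) with cannulated bile ducts received 300 µmol/kg po or sc. […] Bile was sampled every 3 h for up to 48 h and urine at 24 h intervals. ICE = (treated minus control iron excretion) / theoretical output (2:1 ligand:Fe) × 100 over 48 h. Mean ± SEM.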

Rattus norvegicus [6] = assay: Drug metabolism in Sprague-Dawley rat plasma assessed as (S)-4'-(HO)-DADFT-PEAA level at 300 umol/kg, sc after 8 hrs by HPLC analysis; assay type: ADME, organism-based; conditions: in vivo
In short: (§2)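 Male Sprague-Dawley rats (250–350 g) got a single sc dose of the monosodium salt at 300 µmol/kg, n=3 per time point. They were killed with CO2 at 0.5, 1, 2, 4 and 8 h. Citrated cardiac-puncture blood was spun to plasma, and liver, kidney, heart and pancreas were frozen. Tissue was homogenized 1:1 in water, given a methanol rinse, held 30 min at −20 °C, centrifuged and filtered. Read-out was reversed-phase HPLC, UV 310 nm.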

Rattus norvegicus [7] = assay: Drug metabolism in Sprague-Dawley rat pancreas assessed as (S)-4'-(HO)-DADFT-PEAA level at 300 umol/kg, sc up to 8 hrs by HPLC analysis; assay type: ADME, organism-based; conditions: in vivo; in short: as §2
Sapajus apella [8] = assay: Iron clearing efficiency in bile duct cannulated Cebus apella assessed as clearance of iron in bile at 75 umol/kg, po measured at 3 hrs intervals for up to 48 hrs relative to control; assay type: functional
Rattus norvegicus [9] = assay: Iron clearing efficiency in bile duct cannulated Sprague-Dawley rat assessed as clearance of iron in bile at 300 umol/kg, po measured at 3 hrs intervals for up to 48 hrs relative to control; assay type: functional; in short: as §1
Rattus norvegicus [10] = assay: Drug metabolism in Sprague-Dawley rat kidney assessed as (S)-4'-(HO)-DADFT-PEAA level at 300 umol/kg, sc up to 8 hrs by HPLC analysis; assay type: ADME, organism-based; conditions: in vivo; in short: as §2
Rattus norvegicus [11] = assay: Iron clearing efficiency in bile duct cannulated Sprague-Dawley rat assessed as clearance of iron in urine at 300 umol/kg, po measured at 3 hrs intervals for up to 48 hrs relative to control; assay type: functional
Rattus norvegicus [12] = assay: Drug metabolism in Sprague-Dawley rat heart assessed as (S)-4'-(HO)-DADFT-PEAA level at 300 umol/kg, sc up to 8 hrs by HPLC analysis; assay type: ADME, organism-based; conditions: in vivo; in short: as §2
Sapajus apella [13] = assay: Iron clearing efficiency in bile duct cannulated Cebus apella assessed as clearance of iron in urine at 75 umol/kg, sc […] relative to control; assay type: functional
Rattus norvegicus [14] = species on record: Rattus norvegicus; assay: Iron clearing efficiency in bile duct cannulated Sprague-Dawley rat assessed as […] for up to 48 hrs relative to control; assay type: functional, Urine
Sapajus apella [15] = assay: Iron clearing efficiency in bile duct cannulated Cebus apella assessed as clearance of iron in bile at 75 umol/kg, sc measured at 3 hrs intervals for up to 48 hrs relative to control; assay type: functional
Rattus norvegicus [16] = assay: Iron clearing efficiency in bile duct cannulated Sprague-Dawley rat assessed as clearance of iron in bile at 300 umol/kg, sc measured at 3 hrs intervals for up to 48 hrs relative to control; assay type: functional; in short: as §1
[17] = Performance ratio, ratio of iron clearing efficiency in […] at 75 umol/kg, po to iron clearing efficiency in bile duct cannulated Sprague-Dawley rat at 300 umol/kg, po; assay type: functional
In short: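 Performance ratio = mean ICE in iron-overloaded Cebus apella (75 µmol/kg) divided by mean ICE in bile duct-cannulated rats (300 µmol/kg), by the same route.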

Sapajus apella [18] = assay: Iron clearing efficiency in bile duct cannulated Cebus apella assessed as clearance of iron in urine at 150 umol/kg, sc measured at 3 hrs intervals for up to 48 hrs relative to control; assay type: functional
Rattus norvegicus [19] = assay: Iron clearing efficiency in bile duct cannulated Sprague-Dawley rat assessed as clearance of iron in urine at 150 umol/kg, sc measured at 3 hrs intervals for up to 48 hrs relative to control; assay type: functional
Sapajus apella [20] = assay: Iron clearing efficiency in bile duct cannulated Cebus apella assessed as clearance of iron in feces at 150 umol/kg, sc measured at 3 hrs intervals for up to 48 hrs relative to control; assay type: functional
Rattus norvegicus [21] = assay: Iron clearing efficiency in bile duct cannulated Sprague-Dawley rat assessed as clearance of iron at 150 umol/kg, sc measured at 3 hrs intervals for up to 48 hrs relative to control
Rattus norvegicus [22] = assay: Drug metabolism in Sprague-Dawley rat plasma assessed as (S)-4'-(HO)-DADFT-PEA level at 300 umol/kg, sc up to 8 hrs by HPLC analysis; assay type: ADME, organism-based; conditions: in vivo; in short: as §2
Rattus norvegicus [23] = assay: Drug metabolism in Sprague-Dawley rat liver assessed as (S)-4'-(HO)-DADFT level at 300 umol/kg, sc after 8 hrs; assay type: ADME, organism-based; conditions: in vivo
Rattus norvegicus [24] = assay: Drug metabolism in Sprague-Dawley rat heart assessed as (S)-4'-(HO)-DADFT-PEA level at 300 umol/kg, sc up to 8 hrs by HPLC analysis; assay type: ADME, organism-based; conditions: in vivo; in short: as §2
Rattus norvegicus [25] = assay: Drug metabolism in Sprague-Dawley rat pancreas assessed as (S)-4'-(HO)-DADFT-PEA level at 300 umol/kg, sc up to 8 hrs by HPLC analysis; assay type: ADME, organism-based; conditions: in vivo; in short: as §2
Sapajus apella [26] = assay: Iron clearing efficiency in […] Cebus apella assessed as clearance of iron in feces at 75 umol/kg, po […] relative to control; assay type: functional
In short: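 Cebus apella monkeys (3.5–6.5 kg) were iron-overloaded with intravenous iron dextran to about 500 mg Fe/kg, reaching serum transferrin saturation of 70–80%. At least 60 days elapsed before use. Chelator was given at 75 µmol/kg po or sc, with the same animals dosed by both routes. Feces and urine were collected at 24 h intervals from 4 days before to 5 days after dosing, and iron was measured by flame absorption spectroscopy. ICE = 2-day post-drug output minus 4-day mean baseline, divided by theoretical output (2:1 ligand:Fe), as %. Mean ± SEM.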

Rattus norvegicus [27] = assay: Drug metabolism in Sprague-Dawley rat plasma assessed as (S)-4'-(HO)-DADFT-PEAA level at 300 umol/kg, sc up to 8 hrs by HPLC analysis; assay type: ADME, organism-based; conditions: in vivo; in short: as §2
[28] = Drug metabolism in Sprague-Dawley rat plasma assessed as parent compound level at 300 umol/kg, sc after 0.5 hrs by HPLC analysis; assay type: ADME, organism-based; conditions: read-out: Stability
In short: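 Rats (male Sprague-Dawley, 250–350 g) were dosed sc once with the monosodium salt, 300 µmol/kg, three animals per time point up to 8 h. Plasma came from citrated cardiac blood; liver was frozen after CO2 euthanasia. Parent and metabolites were quantified by HPLC with UV at 310 nm against linear calibration curves (detection limit 0.25 µM, linear 1–1000 µM). Data are means.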

Rattus norvegicus [29] = assay: Drug metabolism in Sprague-Dawley rat liver assessed as (S)-4'-(HO)-DADFT-PEAA level at 300 umol/kg, sc up to 8 hrs by HPLC analysis; assay type: ADME, organism-based; conditions: in vivo; in short: as §2
Rattus norvegicus [30] = assay: Drug metabolism in Sprague-Dawley rat liver assessed as (S)-4'-(HO)-DADFT-PEA level at 300 umol/kg, sc up to 8 hrs by HPLC analysis; assay type: ADME, organism-based; conditions: in vivo; in short: as §2
Rattus norvegicus [31] = assay: Drug metabolism in Sprague-Dawley rat kidney assessed as (S)-4'-(HO)-DADFT-PEA level at 300 umol/kg, sc up to 8 hrs by HPLC analysis; assay type: ADME, organism-based; conditions: in vivo; in short: as §2

COCCOCCOc1ccc(C2=N[C@@](C)(C(=O)[O-])CS2)c(O)c1.[Na+]
Activity (Sapajus apella [1]): 17%

C[C@]1(C(=O)O)CSC(c2cccc(O)c2O)=N1
Activity (Sapajus apella [2]): 17%
Activity (Sapajus apella [3]): 23.1%
Activity (Sapajus apella [4]): 83%

COc1ccc(C2=N[C@@](C)(C(=O)O)CS2)c(O)c1
Activity (Rattus norvegicus [5]): 6.6%

C[C@]1(C(=O)O)CSC(c2ccc(OCCOCCO)cc2O)=N1
Drug metabolism (Rattus norvegicus [6]): metabolite_notdetected
Drug metabolism (Rattus norvegicus [7]): metabolite_detected
Activity (Sapajus apella [8]): 54%
Activity (Rattus norvegicus [9]): 98%
Activity (Sapajus apella [1]): 46%
Drug metabolism (Rattus norvegicus [10]): metabolite_detected
Activity (Rattus norvegicus [11]): 2%
Drug metabolism (Rattus norvegicus [12]): metabolite_detected

C[C@]1(C(=O)O)CSC(c2ccc(OCCOCC(=O)O)cc2O)=N1
Activity (Sapajus apella [8]): 51%
Activity (Rattus norvegicus [9]): 100%
Activity (Sapajus apella [1]): 49%
Activity (Rattus norvegicus [11]): 0%

COCCCCCCOc1ccc(C2=N[C@@](C)(C(=O)O)CS2)c(O)c1
Activity (Rattus norvegicus [9]): 99%
Activity (Rattus norvegicus [11]): 1%

C[C@]1(C(=O)O)CSC(c2ccc(OCCCCCC(=O)O)cc2O)=N1
Activity (Sapajus apella [8]): 82%
Activity (Rattus norvegicus [9]): 94%
Activity (Sapajus apella [1]): 18%
Activity (Rattus norvegicus [11]): 6%

C[C@]1(C(=O)O)CSC(c2ccc(OCCCC(=O)O)cc2O)=N1
Activity (Sapajus apella [8]): 97%
Activity (Rattus norvegicus [9]): 89%
Activity (Sapajus apella [1]): 3%
Activity (Rattus norvegicus [11]): 11%

C[C@]1(C(=O)O)CSC(c2ccc(OCC(=O)O)cc2O)=N1
Activity (Sapajus apella [8]): 60%
Activity (Rattus norvegicus [9]): 89%
Activity (Sapajus apella [1]): 40%
Activity (Rattus norvegicus [11]): 11%

C[C@]1(C(=O)[O-])CSC(c2ccc(OCCOCC(=O)O)cc2O)=N1.[Na+]
Activity (Sapajus apella [13]): 16%
Activity (Rattus norvegicus [14]): 1%
Activity (Sapajus apella [15]): 84%
Activity (Rattus norvegicus [16]): 99%

C[C@]1(C(=O)[O-])CSC(c2ccc(OCCCCCC(=O)O)cc2O)=N1.[Na+]
Activity (Sapajus apella [13]): 31%
Activity (Rattus norvegicus [14]): 4%
Ratio [17]: 1.2
Activity (Sapajus apella [15]): 69%
Activity (Rattus norvegicus [16]): 96%

C[C@]1(C(=O)[O-])CSC(c2ccc(OCCCC(=O)O)cc2O)=N1.[Na+]
Activity (Sapajus apella [13]): 22%
Activity (Rattus norvegicus [14]): 5%
Activity (Sapajus apella [15]): 78%
Activity (Rattus norvegicus [16]): 95%

C[C@]1(C(=O)[O-])CSC(c2ccc(OCC(=O)O)cc2O)=N1.[Na+]
Activity (Sapajus apella [13]): 47%
Activity (Sapajus apella [15]): 53%
Activity (Rattus norvegicus [16]): 94%

COCCOCCOCCOc1ccc(C2=N[C@@](C)(C(=O)O)CS2)c(O)c1
Activity (Rattus norvegicus [5]): 5.5%

COCCOCCOCCOc1cccc(C2=N[C@@](C)(C(=O)O)CS2)c1O [DEFERITAZOLE]
Activity (Sapajus apella [2]): 5%
Activity (Sapajus apella [3]): 23%
Activity (Sapajus apella [4]): 95%

CC(=O)N(O)CCCCCNC(=O)CCC(=O)N(O)CCCCCNC(=O)CCC(=O)N(O)CCCCCN [DEFEROXAMINE]
Activity (Sapajus apella [18]): 55%
Activity (Rattus norvegicus [19]): 26%
Activity (Sapajus apella [20]): 45%
Activity (Rattus norvegicus [21]): 74%

COCCOCCOc1ccc(C2=N[C@@](C)(C(=O)O)CS2)c(O)c1 [SP-420]
Drug metabolism (Rattus norvegicus [7]): metabolite_notdetected
Drug metabolism (Rattus norvegicus [22]): metabolite_detected
Drug metabolism (Rattus norvegicus [23]): metabolite_notdetected
Drug metabolism (Rattus norvegicus [24]): metabolite_detected
Activity (Rattus norvegicus [9]): 97%
Drug metabolism (Rattus norvegicus [25]): metabolite_detected
Activity (Sapajus apella [26]): 93%
Drug metabolism (Rattus norvegicus [27]): metabolite_notdetected
remaining at 0.5 h [28]: 95%
Drug metabolism (Rattus norvegicus [10]): metabolite_notdetected
Drug metabolism (Rattus norvegicus [29]): metabolite_notdetected
Drug metabolism (Rattus norvegicus [30]): metabolite_detected
Activity (Rattus norvegicus [11]): 3%
Drug metabolism (Rattus norvegicus [12]): metabolite_notdetected
Drug metabolism (Rattus norvegicus [31]): metabolite_detected

— ChEMBL document CHEMBL3608261, “Metabolically programmed iron chelators” (Bioorg Med Chem, 2015)
